The values below come from ChEMBL document CHEMBL3877303 (J Med Chem, 2017).

For data set [1], the target named is BCR/ABL p210 fusion protein (Homo sapiens, UniProt A1Z199). The experiment in a line: Inhibition of human BCR/ABL p210 fusion protein expressed in BAF3 cells assessed as growth inhibition measured after 72 hrs by CellTiter-Glo or CCK8 assay. It counts as cell-based. In short, it runs like this:
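Seeded at 1 to 2.5×10^4 cells/mL with various compound concentrations, 72 h. Viability read by CellTiter-Glo luminescence or CCK-8 absorbance (450/655 nm), normalized to DMSO control, GI50 from curve fit, triplicate testing.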
In general terms: ATP-based viability assays read luminescence as a measure of living cells.

Data set [2] is described as follows: Growth inhibition of mouse BAF3 cells measured after 72 hrs by CellTiter-Glo or CCK8 assay. It counts as cell-based. In short, it runs like this: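 Cells at 1 to 2.5×10^4 cells/mL were incubated with a range of compound concentrations for 72 h. Viability was read by CellTiter-Glo luminescence or CCK-8 absorbance (450/655 nm) and normalized to DMSO control. GI50 came from curve fitting, with triplicate testing.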

The target in data set [3] is T1, Mast/stem cell growth factor receptor Kit (Homo sapiens, UniProt P10721). The settings on record: BaF3.
The target in data set [4] is T1, Mast/stem cell growth factor receptor Kit. The experiment in a line: Inhibition of recombinant C-terminal polyhistidine-tagged human c-KIT expressed in mammalian expression system using Tyr 06 peptide as substrate measured after 1hr by FRET based Z'Lyte assay.

T1 sequence (P10721 whole entry): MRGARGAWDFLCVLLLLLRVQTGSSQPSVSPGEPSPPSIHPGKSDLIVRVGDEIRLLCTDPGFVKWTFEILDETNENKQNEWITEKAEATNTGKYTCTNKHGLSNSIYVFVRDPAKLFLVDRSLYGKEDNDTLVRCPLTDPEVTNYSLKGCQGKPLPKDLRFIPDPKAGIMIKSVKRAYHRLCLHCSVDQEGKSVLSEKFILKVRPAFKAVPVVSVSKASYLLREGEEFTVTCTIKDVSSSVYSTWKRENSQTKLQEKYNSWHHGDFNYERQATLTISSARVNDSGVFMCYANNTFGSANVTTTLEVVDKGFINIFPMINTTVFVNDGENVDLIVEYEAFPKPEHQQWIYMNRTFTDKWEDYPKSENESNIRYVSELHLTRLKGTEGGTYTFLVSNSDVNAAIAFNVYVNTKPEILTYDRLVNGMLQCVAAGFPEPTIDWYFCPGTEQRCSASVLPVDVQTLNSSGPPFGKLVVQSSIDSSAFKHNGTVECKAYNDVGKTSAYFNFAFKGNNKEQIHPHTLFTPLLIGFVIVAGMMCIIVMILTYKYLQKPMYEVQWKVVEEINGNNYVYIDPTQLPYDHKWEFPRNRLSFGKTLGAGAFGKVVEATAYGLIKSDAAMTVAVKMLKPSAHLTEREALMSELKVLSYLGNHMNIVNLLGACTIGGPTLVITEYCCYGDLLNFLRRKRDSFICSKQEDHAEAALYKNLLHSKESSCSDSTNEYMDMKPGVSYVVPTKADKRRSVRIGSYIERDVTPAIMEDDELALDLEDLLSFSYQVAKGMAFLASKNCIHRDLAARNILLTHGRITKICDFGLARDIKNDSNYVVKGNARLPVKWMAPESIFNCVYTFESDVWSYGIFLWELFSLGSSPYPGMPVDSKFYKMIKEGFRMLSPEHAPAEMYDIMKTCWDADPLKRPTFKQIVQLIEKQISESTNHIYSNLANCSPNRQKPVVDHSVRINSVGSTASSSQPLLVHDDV
Sequence of BCR/ABL p210 fusion protein (A1Z199 1-97): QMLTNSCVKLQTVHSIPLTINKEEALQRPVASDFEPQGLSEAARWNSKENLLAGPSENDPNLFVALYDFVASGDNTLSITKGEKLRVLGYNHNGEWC

On to `Cc1ccc(NC(=O)c2ccc(CN3CCN(C)CC3)c(C(F)(F)F)c2)cc1OCC1CN(C(=O)c2cccnc2)C1`, for which the values for the GI50 in data set [1] and in data set [3] were 5400 nM and 2860 nM, respectively. In data set [2], the 50% growth inhibitory concentration (GI50) at 72 h was determined as 1070 nM.

As to `CCC(=O)N1CCC(Oc2cc(NC(=O)c3ccc(CN4CCN(C)CC4)c(C(F)(F)F)c3)ccc2C)CC1`, the results for the GI50 in data set [1] and in data set [3] were 998 nM and 300 nM, respectively. In addition, the GI50 at 72 h in data set [2] was greater than 10000 nM.

On to `Cc1cncc(C(=O)N2CCC(Oc3cc(NC(=O)c4ccc(CN5CCN(C)CC5)c(C(F)(F)F)c4)ccc3C)CC2)c1`, for which the results for the GI50 in data set [1] and in data set [3] were 79 nM and 28 nM, respectively. In addition, in data set [2], it took 800 nM to inhibit growth by half (GI50 at 72 h). Also, in data set [4], the concentration for half-maximal inhibition (IC50) is 214 nM.

`Cc1ccc(NC(=O)c2ccc(CN3CCN(C)CC3)c(C(F)(F)F)c2)cc1OC1CCN(C(=O)CN(C)C)CC1`: the figures for the GI50 in data set [1] and in data set [3] were 3070 nM and 1630 nM, respectively. Also, the GI50 at 72 h in data set [2] is greater than 10000 nM.

Regarding `Cc1ccc(NC(=O)c2ccc(CN3CCN(C)CC3)c(C(F)(F)F)c2)cc1OC1CCN(C(=O)c2ccsc2)CC1`, the GI50 in data set [1] was 135 nM; in data set [3], 26 nM. Moreover, in data set [2], halving of growth (GI50 at 72 h) required 1480 nM.

`Cc1ccc(NC(=O)c2ccc(CN3CCN(C)CC3)c(C(F)(F)F)c2)cc1OC1CCN(C(=O)c2cnc(N)nc2)CC1`: the concentration for 50% growth inhibition (GI50) worked out at 168 nM in data set [1] and 200 nM in data set [3]. In addition, the GI50 at 72 h in data set [2] was greater than 10000 nM.

For the compound `Cc1ccc(NC(=O)c2ccc(CN3CCN(C)CC3)c(C(F)(F)F)c2)cc1OC1CCN(C(=O)c2cnc3ccccc3c2)CC1`, the 50% growth inhibitory concentration (GI50) stood at 86 nM in data set [1] and 320 nM in data set [3]. In data set [2], this compound showed a concentration for 50% growth inhibition (GI50) at 72 h of 1300 nM.

For the compound `Cc1ccc(NC(=O)c2ccc(CN3CCN(C)CC3)c(C(F)(F)F)c2)cc1OC1CCN(C(=O)c2cccnc2F)CC1`, the values for the GI50 in data set [1] and in data set [3] were 2000 nM and 63 nM, respectively. In data set [2], this compound displayed a GI50 at 72 h of 1520 nM.

With `Cc1ccc(NC(=O)c2ccc(CN3CCN(C)CC3)c(C(F)(F)F)c2)cc1OC1CCN(C(=O)c2ccc(=O)[nH]c2)CC1`, the results for the GI50 in data set [1] and in data set [3] were 1970 nM and 1600 nM, respectively. This compound also had a 50% growth inhibitory concentration (GI50) at 72 h in data set [2] greater than 10000 nM.

As to `COc1ccc(NC(=O)c2ccc(CN3CCN(C)CC3)c(C(F)(F)F)c2)cc1OC1CCN(C(=O)c2cccnc2)CC1`, the results for the 50% growth inhibitory concentration (GI50) in data set [1] and in data set [3] were 8410 nM and greater than 10000 nM, respectively. This compound also returned a concentration for 50% growth inhibition (GI50) at 72 h in data set [2] greater than 10000 nM.

In the case of `Cc1ccc(NC(=O)c2ccc(CN3CCN(C)CC3)c(C(F)(F)F)c2)cc1OC1CCN(C(=O)c2ccoc2)CC1`, the 50% growth inhibitory concentration (GI50) in data set [1] came to 153 nM; in data set [3], 270 nM. Further, the concentration for 50% growth inhibition (GI50) at 72 h in data set [2] was greater than 10000 nM.

As to `CN1CCN(Cc2ccc(C(=O)Nc3ccc(Cl)c(OC4CCN(C(=O)c5cccnc5)CC4)c3)cc2C(F)(F)F)CC1`, the GI50 in data set [1] was 253 nM; in data set [3], 340 nM. The GI50 at 72 h in data set [2] is greater than 10000 nM.

As to `Cc1ccc(NC(=O)c2ccc(CN3CCN(C)CC3)c(C(F)(F)F)c2)cc1OC1CCN(C(=O)c2ccccn2)CC1`, the GI50 in data set [1] was determined as 72 nM; in data set [3] it was 200 nM. In data set [2], this compound returned a GI50 at 72 h greater than 10000 nM. In addition, the IC50 in data set [4] worked out at 644 nM.

In the case of `Cc1ccc(NC(=O)c2ccc(CN3CCN(C)CC3)c(C(F)(F)F)c2)cc1OC1CCN(C(=O)c2ccncc2)CC1`, the 50% growth inhibitory concentration (GI50) was 88 nM in data set [1] and 170 nM in data set [3]. In data set [2], this compound had a 50% growth inhibitory concentration (GI50) at 72 h greater than 10000 nM. In addition, in data set [4], the 50% inhibitory concentration (IC50) was 256 nM.

Consider `Cc1ccc(NC(=O)c2ccc(CN3CCN(C)CC3)c(C(F)(F)F)c2)cc1OC1CCN(C(=O)c2cccnc2C)CC1`, for which the values for the GI50 in data set [1] and in data set [3] were 2210 nM and 370 nM, respectively. Also, the GI50 at 72 h in data set [2] is 540 nM.

Take `Cc1ccc(NC(=O)c2ccc(CN3CCN(C)CC3)c(C(F)(F)F)c2)cc1OC1CCN(C(=O)c2cccnc2Cl)CC1`: the values for the concentration for 50% growth inhibition (GI50) in data set [1] and in data set [3] were 2760 nM and 62 nM, respectively. Further, halving of growth in data set [2] (GI50 at 72 h) required 2720 nM.

For the compound `Cc1ccc(NC(=O)c2ccc(CN3CCN(C)CC3)c(C(F)(F)F)c2)cc1OCCNC(=O)c1cccnc1`, the GI50 was 1550 nM in data set [1] and 3300 nM in data set [3]. Further, the concentration for 50% growth inhibition (GI50) at 72 h in data set [2] was greater than 10000 nM.

Regarding `Cc1ccc(NC(=O)c2ccc(CN3CCN(C)CC3)cc2)cc1OC1CCN(C(=O)c2cccnc2)CC1`, the GI50 is 8780 nM in data set [1] and greater than 5000 nM in data set [3]. In data set [2], the GI50 at 72 h was greater than 10000 nM.

In the case of `Cc1ccc(NC(=O)c2ccc(CN3CCN(C)CC3)c(C(F)(F)F)c2)cc1OCC1CCN(C(=O)c2cccnc2)C1` (configuration not stated), the GI50 came to 4940 nM in data set [1] and 3820 nM in data set [3]. The compound further registered a GI50 at 72 h in data set [2] of 3980 nM.

Consider `C=CC(=O)N1CCC(Oc2cc(NC(=O)c3ccc(CN4CCN(C)CC4)c(C(F)(F)F)c3)ccc2C)CC1`, for which the 50% growth inhibitory concentration (GI50) in data set [1] was 427 nM. The compound also returned a GI50 at 72 h in data set [2] greater than 10000 nM.

Take `Cc1ccc(NC(=O)c2ccc(CN3CCN(C)CC3)c(C(F)(F)F)c2)cc1OC1CCN(C(=O)c2cncc(Cl)c2)CC1`: the 50% growth inhibitory concentration (GI50) in data set [1] worked out at 219 nM; in data set [3], 37 nM. The compound also showed a GI50 at 72 h in data set [2] of 2870 nM.

`Cc1ccc(NC(=O)c2ccc(CN3CCN(C)CC3)c(C(F)(F)F)c2)cc1OC1CCN(C(=O)Cc2cccnc2)CC1`: the 50% growth inhibitory concentration (GI50) in data set [1] is 5520 nM; in data set [3] it was 780 nM. The GI50 at 72 h in data set [2] was 6490 nM.

In the case of `COc1cc2ncnc(N3CCC(Oc4cc(NC(=O)c5ccc(CN6CCN(C)CC6)c(C(F)(F)F)c5)ccc4C)CC3)c2cc1OC`, the GI50 came to 773 nM in data set [1] and 190 nM in data set [3]. In data set [2], this compound had a concentration for 50% growth inhibition (GI50) at 72 h of 1200 nM.

`Cc1ccc(NC(=O)c2ccc(CN3CCN(C)CC3)c(C(F)(F)F)c2)cc1OC1CCN(C(=O)c2ccccc2)CC1`: the GI50 in data set [1] came to 635 nM; in data set [3], 550 nM. The same compound registered a concentration for 50% growth inhibition (GI50) at 72 h in data set [2] of 4730 nM.

In the case of `Cc1ccc(NC(=O)c2ccc(CN3CCN(C)CC3)c(C(F)(F)F)c2)cc1OC1CCN(c2ncccn2)CC1`, the concentration for 50% growth inhibition (GI50) in data set [1] came out at 3220 nM; in data set [3], 2500 nM. For the same compound, the 50% growth inhibitory concentration (GI50) at 72 h in data set [2] is 8100 nM.

For the compound `Cc1ccc(NC(=O)c2ccc(CN3CCN(C)CC3)c(C(F)(F)F)c2)cc1OC1CCN(C(=O)c2cccnc2)CC1`, the results for the GI50 in data set [1] and in data set [3] were 164 nM and 220 nM, respectively. For the same compound, in data set [2], the GI50 at 72 h is greater than 10000 nM.

Take `Cc1ccc(NC(=O)c2ccc(CN3CCN(C)CC3)c(C(F)(F)F)c2)cc1OC1CCN(S(=O)(=O)c2ccccc2)CC1`: the GI50 in data set [1] is 4770 nM; in data set [3] it was 600 nM. The compound also displayed a 50% growth inhibitory concentration (GI50) at 72 h in data set [2] of 5100 nM.

On to `Cc1ccc(NC(=O)c2ccc(CN3CCN(C)CC3)c(C(F)(F)F)c2)cc1OC1CCN(C(=O)c2cnccc2C)CC1`, for which the GI50 was determined as 203 nM in data set [1] and 210 nM in data set [3]. Also, in data set [2], the GI50 at 72 h is 2680 nM. In data set [4], the half-inhibitory concentration (IC50) stood at 336 nM.

For orientation: GI50 means the concentration that inhibits growth by half. What is called IC50 is the concentration that gives 50% inhibition.
